DTT redox prof: compounds producing H2O2 with reducing agent – biochemical, NIH compound library profiling, artefact control for MLSCN library redox annotation, primary screen. DTT-dependent redox cycling H2O2, phenol red/HRP absorbance; 100% = 100 µM peroxide control, 0% = buffer. activation, % at 10 µM. 0.03% of 200,000 active;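 active = activation of at least 50% relative to the plate's high and low controls in the primary single-dose screen; inactive = activation below 50%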;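 note: compound incubated with DTT at 0.8 mM final as the reducing agent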
p97 ATPase inh: inhibitors of human p97 ATPase, primary screen, biochemical | inhibition, % at 8 µM | 0.42% of 220,000 active | Transitional endoplasmic reticulum ATPase (Homo sapiens), P55072 | AID 1481, 2009 | recombinant p97 ATPase, Kinase-Glo ATP luminescence, 3 h; in the data active = inhibition above about 15%;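 note: 0% = DMSO vehicle and 100% = wells lacking enzyme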
Target sequence (P55072 whole entry, looked up): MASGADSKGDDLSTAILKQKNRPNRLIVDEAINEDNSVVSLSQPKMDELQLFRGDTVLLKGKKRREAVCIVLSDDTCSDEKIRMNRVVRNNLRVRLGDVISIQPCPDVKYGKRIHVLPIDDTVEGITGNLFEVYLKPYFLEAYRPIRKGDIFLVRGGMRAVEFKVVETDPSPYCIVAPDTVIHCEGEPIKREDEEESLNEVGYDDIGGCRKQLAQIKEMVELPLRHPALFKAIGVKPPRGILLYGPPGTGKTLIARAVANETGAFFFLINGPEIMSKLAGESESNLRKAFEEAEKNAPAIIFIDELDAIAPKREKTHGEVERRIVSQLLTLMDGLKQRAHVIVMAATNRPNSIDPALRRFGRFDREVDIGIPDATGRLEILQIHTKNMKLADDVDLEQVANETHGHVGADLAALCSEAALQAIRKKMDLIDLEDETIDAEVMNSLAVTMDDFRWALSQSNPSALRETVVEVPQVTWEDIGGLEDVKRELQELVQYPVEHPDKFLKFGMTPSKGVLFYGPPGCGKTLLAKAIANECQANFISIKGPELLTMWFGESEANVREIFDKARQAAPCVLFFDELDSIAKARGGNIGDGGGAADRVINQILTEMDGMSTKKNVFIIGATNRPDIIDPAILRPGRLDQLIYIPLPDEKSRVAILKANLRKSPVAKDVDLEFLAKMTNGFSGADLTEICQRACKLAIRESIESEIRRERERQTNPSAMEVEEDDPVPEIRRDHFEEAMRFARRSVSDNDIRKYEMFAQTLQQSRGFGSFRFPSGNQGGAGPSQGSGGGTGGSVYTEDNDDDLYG
PKD1 kinase inh: inhibitors of human PKD1 kinase, biochemical, fluorescence polarization. PKD1 kinase fluorescence polarization assay. inhibition, % (concentration not given with the values). Serine/threonine-protein kinase D1 (Homo sapiens), Q15139. 0.056% of 200,000 active; in the data active = inhibition above about 50%
Arbovirus inh: antivirals against arbovirus infection, primary screen, cell-based, full library, 10K replicate subset; arbovirus infection cell-based antiviral screen; inhibition, % at 10 µM; 0.37% of 200,000 active; in the data active = inhibition above about 30%
Wee1 stabilizer: Wee1 degradation inhibitors, primary screen, cell-based, HeLa, Wee1K328M-luciferase, luminescence. Wee1-like protein kinase (Homo sapiens), P30291. HeLa Luc-Wee1K328M stability; 100% = proteasome inhibitor MG132 effect. reporter increase, % at 5 µM. 1.2% of 220,000 active. AID 1321, 2008;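 active = activation above the mean of all tested compounds plus 3 SD, set per screening run, cut at about 8.8% in these data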;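 note: cells exposed to compound for 20 h before luminescence read; 0% = DMSO alone and 100% = MG132 at 30 µM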
RBBP9 inhibitor: human RBBP9 inhibitors, primary screen, biochemical, fluorescence polarization, FP-Rh probe, HTS; recombinant RBBP9; inhibition, % at 7.94 µM; 0.2% of 220,000 active;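 active = inhibition above the campaign mean of all tested compounds plus 3 SD, cut at about 14% in these data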;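 note: plate controls were DMSO wells with RBBP9 for no effect and wells lacking RBBP9 protein for full effect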
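Assay system: recombinant human RBBP9; Reagent: Serine-hydrolase probe FP-Rh, 375 nM pre-mixing; Doses: 7.94 µM single dose, 0.794% DMSO; Incubation: 30 min then 45 min, 25 °C; Detection: fluorescence polarization (mP), excitation 525 nm, emission 598 nm; Evaluation: percent inhibition from mP, scaled between DMSO and no-protein wells.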
* hit, by the source's call; · = no result shown. This is a sample that favours compounds with a hit; in the whole collection about 2.2% have one here.

SMILES	DTT redox prof	p97 ATPase inh	PKD1 kinase inh	Arbovirus inh	Wee1 stabilizer	RBBP9 inhibitor
O=C1CSC(=S)N1N=C1CCCCCC1	0	-4	4	1	13*	-8
COc1ccc2c(C)cc(Sc3nnnn3-c3ccccc3)nc2c1	0	-2	2	31*	3	2
CC(=O)OC[C@H]1O[C@@H](n2ncc(=O)[nH]c2=O)[C@H](OC(C)=O)[C@@H]1OC(C)=O	4	-2	4	60*	0	-4
NNC(=O)c1ccc(CN2C(=O)c3cccc4cccc2c34)cc1	-1	4	-1	-9	2	-5
CC(C)Cc1csc(NC(=O)c2ccccc2Cl)c1C(=O)O	0	1	-2	66*	-3	-5
Cn1c(CCN2CCOCC2)nc2cc(NC(=O)COc3ccccc3)ccc21	0	6	10	2	9.1*	-7
COc1ccccc1N1CCN(S(=O)(=O)c2ccccc2)CC1	1	-9	-3	-5	5	-4
CC(C)(O[C@@H]1O[C@H](CO)[C@@H](O)[C@H](O)[C@H]1O)[C@H]1Cc2cc3ccc(=O)oc3cc2O1	-1	-3	3	30*	5	-4
CCc1cccc2c(C(=O)CCl)c[nH]c12	0	18*	1	18	-3	-1
c1ccc(CNc2nc(-c3cccs3)nc3ccccc23)cc1	1	5	0	-5	1	-19
CCCCCCc1cc2cc(-c3nnc(-c4ccccc4OC)o3)c(=O)oc2cc1O	4	4	-6	-3	-1	5
CCOc1cc(NC(=S)NCCCN2CCOCC2)c(OCC)cc1NC(=O)c1cccs1	2	-6	2	4	9.5*	-3
CCOC(=O)C(=CNc1ccc(Oc2cccnc2)nc1)C(=O)OCC	·	-1	·	·	9.9*	1
Cc1cc(N=Cc2c(O)ccc3cc(Br)ccc23)no1	0	4	0	55*	0	-2
O=C(O)CSc1nnc(-c2cccc(S(=O)(=O)N3CCOCC3)c2)n1-c1cccc(Cl)c1	·	5	·	·	3	-6
O=C(CNc1n[nH]c(=O)[nH]c1=O)N/N=C/C=C/c1ccccc1	·	7	·	·	-3	7
CCOC(=O)C1(CCc2ccccc2)CCN(C(=O)c2cccc(C)n2)CC1	-1	0	0	6	11*	-7
Cc1ccc(SCCC(=O)OC(C(=O)NC(N)=O)C(C)C)cc1 (stereo unspecified)	-1	2	3	0	2	3
CC(C)C(=O)Nc1cccc(-c2cn3ccccc3n2)c1	-1	-5	-5	-5	1	-12
COc1ccc(-n2[nH]c(C)cc2=O)cc1	2	28*	4	-4	1	-1
Cc1cc(C)nc(N/N=C/c2cc(Br)ccc2O)n1	·	-1	·	·	1	-3
CCOC(=O)c1ccc(NC(=O)COC)cc1	-3	1	-14	-1	1	1
Cc1nnc(N/N=C/c2ccc(-c3ccccc3F)o2)n1N	1	4	6	-12	0	1
COc1ccc(/C=N/NC(=O)CN(C2=NS(=O)(=O)c3ccccc32)c2ccccc2)cc1OC	0	4	-4	-7	1	-2
CCN(CC)CCNc1nc2nonc2nc1NCCN(CC)CC	·	5	·	·	-2	-4
SMILES	DTT redox prof	p97 ATPase inh	PKD1 kinase inh	Arbovirus inh	Wee1 stabilizer	RBBP9 inhibitor
N#Cc1c(N2C(=O)Nc3ccccc3N2O)sc2c1CCCCCC2	0	3	2	35*	2	-2
C=CCn1c(COc2ccccc2F)nnc1SCC(=O)c1c[nH]c2ccccc12	1	4	15	6	-1	-8
CC1CCCCN1c1nnc(NC(=O)c2cc(-c3ccc(Br)cc3)on2)s1 (stereo unspecified)	0	-3	-12	42*	0	-3
O=C(CCC1CCCCC1)N1CCN(Cc2ccc3c(c2)OCO3)CC1	2	1	-12	-3	-2	-7
COc1ccc(CNC(=O)CCCn2c(SCC#N)nc3cc4c(cc3c2=O)OCO4)cc1	1	1	-3	-10	0	-2
CC(C)CC(COCc1ccc(Cl)cc1)N1CCN(C(=O)c2ccc(Cl)cc2Cl)CCC1=O (stereo unspecified)	1	-6	-4	-21	-1	-4
C=CCc1ccc2oc(C(=O)OCC)cc(=O)c2c1O	·	-1	·	·	10*	-2
Cc1cccc(-n2c(C)cc(/C=C3\C(=N)N4N=C(CC(C)C)SC4=NC3=O)c2C)c1	0	9	-5	12	3	1
Cc1ccc(NC(=O)C(=O)NCCN2CCN(C(=S)Nc3ccccc3)CC2)cc1	0	6	1	3	0	0
O=C1c2ccccc2C(=O)N1n1cccc1	0	5	2	6	4	-1
CCOC(=O)N1CCC(NC(=O)c2ccc3c(Cl)c4c(nc3c2)CCCC4)CC1	0	-1	-8	-4	-1	22*
CCn1c(Cc2ccccc2)nnc1SCC(=O)Nc1ccc(OC)cc1	2	5	1	-12	-1	0
O=C(NN=C1C2CC3CC1CC(Cl)(C3)C2)c1ccccn1	-2	-6	1	2	9.7*	1
CN1CCN(C(=S)c2cn(Cc3cccc(F)c3)c3ccccc23)CC1	0	-1	0	4	0	2
O=C(Nc1ccc2c(c1)CCC2)c1cnc(Cl)c(Cl)c1	1	-4	-2	8	-2	-7
CC(O)/C=C/C1OC(=O)CC1Nc1ccc(C=O)cc1 (stereo unspecified)	-1	4	7	6	11*	-5
CC(=O)c1ccc(N2CCN(C(=O)/C=C/c3ccc(S(=O)(=O)NCc4ccco4)cc3)CC2)cc1	-1	-2	0	11	10*	-4
O/N=C1\CCCc2c1nc(-c1ccccc1F)n2O	·	0	·	·	3	-5
COC(=O)c1cc2ccsc2n1CC(=O)N1CCCc2ccccc21	1	2	-7	-3	20*	-4
FC(F)(F)c1ccc(Nc2nnnc3ccccc23)cc1	0	0	-5	-5	-1	-7
CCCCN(C(=O)NC(=O)Nc1ccccc1C)S(C)(=O)=O	2	2	-2	8	29*	-11
